For test [1], the target named is T1, Cannabinoid receptor 2 (Homo sapiens, UniProt P34972). As to the kind of experiment: Displacement of [3H]CP-55,940 from human recombinant CB2R expressed in HEK-293 cells after 90 mins by liquid scintillation counting. Details: species or system HEK293. (Displacement assays read how much labelled ligand stays bound in the presence of the test substance.)
Test [2] deals with Cannabinoid receptor 1 (Homo sapiens, UniProt P21554). As to the kind of experiment: Displacement of [3H]CP-55,940 from human recombinant CB1R expressed in HEK-293 cells after 90 mins by liquid scintillation counting. Details: species or system HEK293.
Test [3] has as its system HEK293. The test is described as follows: Selectivity ratio of Ki for human recombinant CB1R expressed in HEK-293 cells to Ki for human recombinant CB2R expressed in HEK-293 cells. The test is classed as cell-based.
Test [4] concerns the target T1, Cannabinoid receptor 2. As to the kind of experiment: Agonist activity at human recombinant CB2R expressed in U2OS cells assessed as beta-arrestin-GFP binding to receptor […] by fluorescent microscopy. The test is classed as cell-based.
In test [5] the target is T1, Cannabinoid receptor 2. As to the kind of experiment: Agonist activity at human recombinant CB2R expressed in […] U2OS cells assessed as reduction in forskolin-mediated cAMP level after 30 mins by time-resolved fluorescence assay. The test is classed as functional, cell-based. In short, it runs like this: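 hCB2R-expressing U2OS cells in HBSS stimulation buffer with 0.1% BSA, 0.5 mM IBMX and 5 mM HEPES, pH 7.4, at 3000 cells/well. Cells treated with forskolin (10 μM final) and various ligand concentrations for 30 min at room temperature. cAMP measured by LANCE TR-FRET (Eu-cAMP tracer plus ULight antibody, 1 h in the dark, 615/665 nm) against a cAMP standard curve. Three experiments in triplicate.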

In test [6] the target is T1, Cannabinoid receptor 2. The test is described as follows: Antagonist activity at human recombinant CB2R expressed in WIN-55212-stimulated U2OS cells assessed as increase in forskolin-mediated cAMP level after 30 mins by time-resolved fluorescence assay. The test is classed as functional, cell-based. In general terms: Changes in cAMP serve as a functional read-out for many G protein-coupled receptors.

Test [7] addresses T1, Cannabinoid receptor 2. The test is described as follows: Antagonist activity at human recombinant CB2R expressed in U2OS cells assessed as inhibition of WIN-55212-induced beta-arrestin-GFP binding to receptor preincubated for 15 mins by fluorescent microscopy. Format: cell-based. An outline of the steps: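 Same βarr2-GFP redistribution set-up in hCB2R U2OS cells on coverslips. […] Fixed in 4% paraformaldehyde, imaged by fluorescence microscopy. […] Three experiments in duplicate.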

T1 sequence (P34972 whole entry): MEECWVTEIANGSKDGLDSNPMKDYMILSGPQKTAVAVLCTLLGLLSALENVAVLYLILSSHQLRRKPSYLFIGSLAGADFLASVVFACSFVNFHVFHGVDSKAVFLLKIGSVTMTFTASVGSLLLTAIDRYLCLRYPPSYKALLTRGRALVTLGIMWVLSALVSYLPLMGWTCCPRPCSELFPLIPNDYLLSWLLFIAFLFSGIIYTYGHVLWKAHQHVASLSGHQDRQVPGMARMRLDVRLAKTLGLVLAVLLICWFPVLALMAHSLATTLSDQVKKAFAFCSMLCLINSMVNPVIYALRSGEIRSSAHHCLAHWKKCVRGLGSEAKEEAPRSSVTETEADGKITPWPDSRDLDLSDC
Sequence of Cannabinoid receptor 1 (P21554 whole entry): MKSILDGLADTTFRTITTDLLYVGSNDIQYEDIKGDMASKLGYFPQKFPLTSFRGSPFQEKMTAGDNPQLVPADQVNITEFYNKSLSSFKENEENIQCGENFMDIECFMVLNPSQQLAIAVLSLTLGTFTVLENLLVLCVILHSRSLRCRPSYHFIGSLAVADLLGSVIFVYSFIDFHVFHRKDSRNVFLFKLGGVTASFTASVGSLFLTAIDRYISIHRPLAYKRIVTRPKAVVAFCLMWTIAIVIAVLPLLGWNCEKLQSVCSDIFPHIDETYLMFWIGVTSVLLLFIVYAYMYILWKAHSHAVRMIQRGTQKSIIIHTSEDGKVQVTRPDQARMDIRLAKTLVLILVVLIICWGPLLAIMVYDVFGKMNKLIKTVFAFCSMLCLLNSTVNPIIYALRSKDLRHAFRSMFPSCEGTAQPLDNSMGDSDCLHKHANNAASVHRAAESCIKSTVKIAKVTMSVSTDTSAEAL

As for `CC1CCC(NC(=O)c2cc3cccnc3n(CCCC(=O)O)c2=O)CC1` (stereo not drawn), the inhibition constant (Ki) (in general, the dissociation constant of the complex between target and ligand, obtained from inhibition or displacement) in test [1] was 2470 nM; in test [2], more than 10000 nM.
Take `CC1CCC(NC(=O)c2cc3cc(-c4cccs4)cnc3n(CCN3CCOCC3)c2=O)CC1` (stereo not drawn): in test [3], the Ratio Ki came out at 192. For the same compound, the Ki in test [1] worked out at 0.17 nM; in test [2] it was 32.7 nM.
For `C[C@H]1CC[C@@H](NC(=O)c2cc3cc(Br)cnc3n(Cc3ccc(F)cc3)c2=O)CC1`, in that order: 1010, 0.12 nM and 121 nM.
Turning to `C[C@H]1CC[C@H](NC(=O)c2cc3cc(Br)cnc3n(Cc3ccc(F)cc3)c2=O)CC1`, the Ratio Ki in test [3] is 148. The figures for the Ki in test [1] and in test [2] were 1.12 nM and 166 nM, respectively.
As to `CC1CCC(NC(=O)c2cc3cc(-c4ccco4)cnc3n(CCN3CCOCC3)c2=O)CC1` (stereo not drawn), the Ratio Ki in test [3] was 151. In addition, the inhibitory constant (Ki) in test [1] stood at 0.35 nM; in test [2], 52.9 nM.
As for `CC1CCC(NC(=O)c2cc3cccnc3n(CCCCF)c2=O)CC1` (stereo not drawn), the figures for the EC50 in test [4] and in test [5] were 21.8 nM and 20.6 nM, respectively. Further, the Ratio Ki in test [3] is 743. The half-inhibitory concentration (IC50) (commonly the concentration that gives 50% inhibition) in test [1] was 5.35 nM. The figures for the inhibitory constant (Ki) in test [1] and in test [2] were 1.36 nM and 1010 nM, respectively.
With `CC1CCC(NC(=O)c2cc3cc(-c4ccc(F)cc4)cnc3n(CCN3CCOCC3)c2=O)CC1` (stereo not drawn), the Ratio Ki in test [3] is 98. The results for the Ki in test [1] and in test [2] were 0.68 nM and 66.7 nM, respectively.
On to `CC1CCC(NC(=O)c2cc3cccnc3n(CCC(=O)O)c2=O)CC1` (stereo not drawn), for which the inhibition constant Ki was 1390 nM in test [1] and more than 10000 nM in test [2].
Turning to `CCOC(=O)CCn1c(=O)c(C(=O)NC2CCC(C)CC2)cc2cccnc21` (stereo not drawn), the figures for the Ki in test [1] and in test [2] were 176 nM and more than 10000 nM, respectively.
For the compound `CC1CCC(NC(=O)c2cc3cccnc3n(CCCCCCF)c2=O)CC1` (stereo not drawn), the Ratio Ki in test [3] amounted to 24.4. Besides, the Ki worked out at 1.46 nM in test [1] and 35.7 nM in test [2].
For the compound `CC1CCC(NC(=O)c2cc3cccnc3n(CCCCCO)c2=O)CC1` (stereo not drawn), the Ki was 3.6 nM in test [1] and more than 10000 nM in test [2].
As to `CC1CCC(NC(=O)c2cc3cc(Br)cnc3n(Cc3ccc(F)cc3)c2=O)CC1` (stereo not drawn), the IC50 entry in test [6] (u2os) is “ND(Insoluble)”; in test [7] it was 31.6 nM; in test [1] it was 0.72 nM. Further, the Ratio Ki in test [3] came to 534. The Ki in test [1] was 0.18 nM; in test [2], 96.1 nM.
With `CCCC(C)(C)c1ccc2c(c1)OC(C)(C)[C@@H]1CC=C(C)C[C@@H]21`, the Ratio Ki in test [3] worked out at 226.
For `CC1CCC(NC(=O)c2cc3cccnc3n(CCCCC(=O)O)c2=O)CC1` (stereo not drawn), the inhibition constant (Ki) is 1340 nM in test [1] and more than 10000 nM in test [2].
For `CC1CCC(NC(=O)c2cc3cc(-c4ccco4)cnc3n(Cc3ccc(F)cc3)c2=O)CC1` (stereo not drawn), the Ratio Ki in test [3] amounted to 5140. In addition, the inhibition constant (Ki) in test [1] was 0.67 nM; in test [2], 3440 nM.
As for `CCCCn1c(=O)c(C(=O)NC2CCC(C)CC2)cc2cccnc21` (stereo not drawn), the Ratio Ki in test [3] came to 593. Also, the inhibition constant Ki in test [1] was 3.9 nM; in test [2], 2310 nM.
On to `COC(=O)CCCCn1c(=O)c(C(=O)NC2CCC(C)CC2)cc2cccnc21` (stereo not drawn), for which the inhibition constant Ki in test [1] was 27.1 nM; in test [2], more than 10000 nM.
For the compound `CCOC(=O)CCCn1c(=O)c(C(=O)NC2CCC(C)CC2)cc2cccnc21` (stereo not drawn), the inhibitory constant (Ki) in test [1] is 62.6 nM; in test [2], more than 10000 nM.
On to `CC1CCC(NC(=O)c2cc3cc(-c4ccc(F)cc4)cnc3n(Cc3ccc(F)cc3)c2=O)CC1` (stereo not drawn), for which the results for the Ki in test [1] and in test [2] were 2.17 nM and more than 10000 nM, respectively.
Regarding `C[C@H]1CC[C@H](NC(=O)c2cc3cc(-c4ccco4)cnc3n(Cc3ccc(F)cc3)c2=O)CC1`, the Ratio Ki in test [3] is more than 106. The Ki is 94.2 nM in test [1] and more than 10000 nM in test [2].
As for `C[C@H]1CC[C@H](NC(=O)c2cc3cc(-c4cccs4)cnc3n(Cc3ccc(F)cc3)c2=O)CC1`, in test [3], the Ratio Ki is 6.5. Besides, the inhibition constant Ki was 65.6 nM in test [1] and 430 nM in test [2].
For the compound `CC1CCC(NC(=O)c2cc3cc(-c4cccs4)cnc3n(Cc3ccc(F)cc3)c2=O)CC1` (stereo not drawn), the Ratio Ki in test [3] was 1770. Further, the results for the Ki in test [1] and in test [2] were 1.85 nM and 3280 nM, respectively.
Take `COc1ccc(-c2cnc3c(c2)cc(C(=O)NC2CCC(C)CC2)c(=O)n3Cc2ccc(F)cc2)cc1` (stereo not drawn): in test [3], the Ratio Ki came out at 851. In addition, the inhibitory constant (Ki) was 3.83 nM in test [1] and 3260 nM in test [2].
For the compound `C[C@H]1CC[C@@H](NC(=O)c2cc3cc(-c4cccs4)cnc3n(Cc3ccc(F)cc3)c2=O)CC1`, the Ratio Ki in test [3] is 491. Moreover, the Ki in test [1] turned out to be 0.96 nM; in test [2] it was 472 nM.
As for `CC1CCC(NC(=O)c2cc3cccnc3n(CCCCO)c2=O)CC1` (stereo not drawn), the EC50 (commonly the midpoint of the concentration-response curve) in test [4] is 23.7 nM. Further, in test [1], the IC50 stood at 210 nM and the Ki came to 53.3 nM. Further, the Ki in test [2] was more than 10000 nM.
For `COc1ccc(-c2cnc3c(c2)cc(C(=O)NC2CCC(C)CC2)c(=O)n3CCN2CCOCC2)cc1` (stereo not drawn), the half-inhibitory concentration (IC50) entry in test [6] (u2os) is “ND(Insoluble)”; in test [7] it was 54 nM. Further, the results for the inhibitory constant (Ki) in test [1] and in test [2] were 1.47 nM and more than 10000 nM, respectively.
Turning to `CC1CCC(NC(=O)c2cc3cc(Br)cnc3n(CCN3CCOCC3)c2=O)CC1` (stereo not drawn), the values for the half-maximal inhibitory concentration (IC50) in test [6] (read-out: IC50) and in test [7] were 59.6 nM and 32.1 nM, respectively. Also, the Ratio Ki in test [3] came out at 595. Besides, the Ki in test [1] came to 1.26 nM; in test [2] it was 750 nM.
For `CC1CCC(NC(=O)c2cc3cccnc3n(CCCCCF)c2=O)CC1` (stereo not drawn), in test [3], the Ratio Ki worked out at 40.3. The Ki in test [1] turned out to be 0.56 nM; in test [2], 22.6 nM.
On to `CC1CCC(NC(=O)c2cc3cccnc3n(CCO)c2=O)CC1` (stereo not drawn), for which the Ki in test [1] is 2100 nM; in test [2], more than 10000 nM.
As to `CCCCCn1c(=O)c(C(=O)NC2CCC(C)CC2)cc2cccnc21` (stereo not drawn), the Ratio Ki in test [3] amounted to 322. For the same compound, the inhibitory constant (Ki) in test [1] is 2.82 nM; in test [2], 908 nM.
Regarding `CC1CCC(NC(=O)c2cc3cccnc3n(Cc3ccc(F)cc3)c2=O)CC1` (stereo not drawn), the concentration for a half-maximal effect (EC50) in test [4] and in test [5] was 29.6 nM each time. The Ratio Ki in test [3] turned out to be 222. The concentration for half-maximal inhibition (IC50) in test [1] is 1.37 nM.
In the case of `CC1CCC(NC(=O)c2cc3cccnc3n(CCN3CCOCC3)c2=O)CC1` (stereo not drawn), the EC50 worked out at 17.6 nM in test [4] and 28 nM in test [5]. In addition, the Ratio Ki in test [3] stood at 526.
As to `CC1CCC(NC(=O)c2cc3cccnc3n(CCCO)c2=O)CC1` (stereo not drawn), the Ki in test [1] is 129 nM; in test [2], more than 10000 nM.
With `C[C@H]1CC[C@@H](NC(=O)c2cc3cc(-c4ccco4)cnc3n(Cc3ccc(F)cc3)c2=O)CC1`, the Ratio Ki in test [3] stood at 15000. The inhibitory constant (Ki) in test [1] amounted to 0.27 nM; in test [2] it was 4060 nM.
For the compound `CC1CCC(NC(=O)c2cc3cccnc3n(CCCCCCO)c2=O)CC1` (stereo not drawn), the Ki in test [1] was 18 nM; in test [2] it was more than 10000 nM.
